Measurements published in ChEMBL document CHEMBL4689842, “EUbOPEN Chemogenomics Library wave 1” (2021).

Test system: Fibroblast
Experiment: Multiplex assay against human fibroblast
Format: toxicity, cell-based
How it was run: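 Live cells were stained at seeding with Hoechst33342, BioTracker Green Microtubule Cytoskeleton Dye, MitoTracker Red and Annexin V Alexa Fluor 680, then imaged on a CQ1 microscope at 37°C and 5% CO2 after compound addition. CellPathfinder machine-learning gating split cells into Hoechst high-intensity objects or normal cells. Normal cells were split into healthy, pyknosed or fragmented nuclei, and pyknosed cells into mitotic or apoptotic. Tubulin, mitochondrial-mass and membrane-permeability phenotypes are per cents of healthy-nucleus cells.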

[1] = 12 h, 1 µM, compound concentration 1 uM, replicate 1
[2] = 12 h, 1 µM, compound concentration 1 uM, replicate 2
[3] = 12 h, 10 µM, compound concentration 10 uM, replicate 1
[4] = 12 h, 10 µM, compound concentration 10 uM, replicate 2
[5] = 24 h, 1 µM, compound concentration 1 uM, replicate 1
[6] = 24 h, 1 µM, compound concentration 1 uM, replicate 2
[7] = 24 h, 10 µM, compound concentration 10 uM, replicate 1
[8] = 24 h, 10 µM, compound concentration 10 uM, replicate 2
[9] = 48 h, 1 µM, compound concentration 1 uM, replicate 1
[10] = 48 h, 1 µM, compound concentration 1 uM, replicate 2
[11] = 48 h, 10 µM, compound concentration 10 uM, replicate 1
[12] = 48 h, 10 µM, compound concentration 10 uM, replicate 2

SMILES: O=c1cc(N2CCOCC2)oc2c(-c3cccc4c3sc3ccccc34)cccc12
- Population Apoptotic (%) [1]: 65%
- Population Fragmented Nuclei (%) [1]: 23%
- Population Healthy Nuclei (%) [1]: 44%
- Population Hoechst High Intensity Objects (%) [1]: 13%
- Population Membrane Permeable-Phenotype (%) [1]: 32%
- Population Mitochondria Different-Phenotype (%) [1]: 5%
- Population Mitotic Cells (%) [1]: 34%
- Population Normal (%) [1]: 86%
- Population Pyknosed Nuclei (%) [1]: 32%
- Population Tubulin-Different-Phenotype (%) [1]: 36%
- Total Cell Count [1]: 136
- Population Apoptotic (%) [2]: 100%
- Population Fragmented Nuclei (%) [2]: 15%
- Population Healthy Nuclei (%) [2]: 77%
- Population Hoechst High Intensity Objects (%) [2]: 10%
- Population Membrane Permeable-Phenotype (%) [2]: 2%
- Population Mitochondria Different-Phenotype (%) [2]: 6%
- Population Mitotic Cells (%) [2]: 0%
- Population Normal (%) [2]: 90%
- Population Pyknosed Nuclei (%) [2]: 6%
- Population Tubulin-Different-Phenotype (%) [2]: 14%
- Total Cell Count [2]: 79
- Population Apoptotic (%) [3]: 61%
- Population Fragmented Nuclei (%) [3]: 35%
- Population Healthy Nuclei (%) [3]: 28%
- Population Hoechst High Intensity Objects (%) [3]: 13%
- Population Membrane Permeable-Phenotype (%) [3]: 30%
- Population Mitochondria Different-Phenotype (%) [3]: 28%
- Population Mitotic Cells (%) [3]: 38%
- Population Normal (%) [3]: 86%
- Population Pyknosed Nuclei (%) [3]: 36%
- Population Tubulin-Different-Phenotype (%) [3]: 95%
- Total Cell Count [3]: 171
- Population Apoptotic (%) [4]: 31%
- Population Fragmented Nuclei (%) [4]: 19%
- Population Healthy Nuclei (%) [4]: 45%
- Population Hoechst High Intensity Objects (%) [4]: 16%
- Population Membrane Permeable-Phenotype (%) [4]: 23%
- Population Mitochondria Different-Phenotype (%) [4]: 90%
- Population Mitotic Cells (%) [4]: 68%
- Population Normal (%) [4]: 83%
- Population Pyknosed Nuclei (%) [4]: 34%
- Total Cell Count [4]: 70
- Population Apoptotic (%) [5]: 57%
- Population Fragmented Nuclei (%) [5]: 19%
- Population Healthy Nuclei (%) [5]: 60%
- Population Hoechst High Intensity Objects (%) [5]: 9%
- Population Membrane Permeable-Phenotype (%) [5]: 31%
- Population Mitochondria Different-Phenotype (%) [5]: 2%
- Population Mitotic Cells (%) [5]: 42%
- Population Normal (%) [5]: 90%
- Population Pyknosed Nuclei (%) [5]: 20%
- Population Tubulin-Different-Phenotype (%) [5]: 39%
- Total Cell Count [5]: 151
- Population Apoptotic (%) [6]: 60%
- Population Fragmented Nuclei (%) [6]: 11%
- Population Healthy Nuclei (%) [6]: 82%
- Population Hoechst High Intensity Objects (%) [6]: 6%
- Population Membrane Permeable-Phenotype (%) [6]: 9%
- Population Mitochondria Different-Phenotype (%) [6]: 9%
- Population Mitotic Cells (%) [6]: 40%
- Population Normal (%) [6]: 93%
- Population Pyknosed Nuclei (%) [6]: 6%
- Population Tubulin-Different-Phenotype (%) [6]: 15%
- Total Cell Count [6]: 86
- Population Apoptotic (%) [7]: 77%
- Population Fragmented Nuclei (%) [7]: 28%
- Population Healthy Nuclei (%) [7]: 45%
- Population Hoechst High Intensity Objects (%) [7]: 14%
- Population Membrane Permeable-Phenotype (%) [7]: 19%
- Population Mitochondria Different-Phenotype (%) [7]: 40%
- Population Mitotic Cells (%) [7]: 22%
- Population Normal (%) [7]: 85%
- Population Pyknosed Nuclei (%) [7]: 26%
- Population Tubulin-Different-Phenotype (%) [7]: 95%
- Total Cell Count [7]: 160
- Population Apoptotic (%) [8]: 66%
- Population Fragmented Nuclei (%) [8]: 14%
- Population Healthy Nuclei (%) [8]: 21%
- Population Hoechst High Intensity Objects (%) [8]: 6%
- Population Membrane Permeable-Phenotype (%) [8]: 50%
- Population Mitochondria Different-Phenotype (%) [8]: 70%
- Population Mitotic Cells (%) [8]: 33%
- Population Normal (%) [8]: 94%
- Population Pyknosed Nuclei (%) [8]: 63%
- Population Tubulin-Different-Phenotype (%) [8]: 70%
- Total Cell Count [8]: 86
- Population Apoptotic (%) [9]: 60%
- Population Fragmented Nuclei (%) [9]: 33%
- Population Healthy Nuclei (%) [9]: 56%
- Population Hoechst High Intensity Objects (%) [9]: 11%
- Population Membrane Permeable-Phenotype (%) [9]: 21%
- Population Mitochondria Different-Phenotype (%) [9]: 7%
- Population Mitotic Cells (%) [9]: 40%
- Population Normal (%) [9]: 88%
- Population Pyknosed Nuclei (%) [9]: 10%
- Population Tubulin-Different-Phenotype (%) [9]: 27%
- Total Cell Count [9]: 167
- Population Apoptotic (%) [10]: 50%
- Population Fragmented Nuclei (%) [10]: 18%
- Population Healthy Nuclei (%) [10]: 76%
- Population Hoechst High Intensity Objects (%) [10]: 6%
- Population Membrane Permeable-Phenotype (%) [10]: 17%
- Population Mitochondria Different-Phenotype (%) [10]: 2%
- Population Mitotic Cells (%) [10]: 50%
- Population Normal (%) [10]: 93%
- Population Pyknosed Nuclei (%) [10]: 4%
- Population Tubulin-Different-Phenotype (%) [10]: 24%
- Total Cell Count [10]: 97
- Population Apoptotic (%) [11]: 68%
- Population Fragmented Nuclei (%) [11]: 51%
- Population Healthy Nuclei (%) [11]: 23%
- Population Hoechst High Intensity Objects (%) [11]: 12%
- Population Membrane Permeable-Phenotype (%) [11]: 17%
- Population Mitochondria Different-Phenotype (%) [11]: 37%
- Population Mitotic Cells (%) [11]: 31%
- Population Normal (%) [11]: 87%
- Population Pyknosed Nuclei (%) [11]: 25%
- Population Tubulin-Different-Phenotype (%) [11]: 80%
- Total Cell Count [11]: 173
- Population Apoptotic (%) [12]: 64%
- Population Fragmented Nuclei (%) [12]: 27%
- Population Healthy Nuclei (%) [12]: 55%
- Population Hoechst High Intensity Objects (%) [12]: 10%
- Population Membrane Permeable-Phenotype (%) [12]: 6%
- Population Mitochondria Different-Phenotype (%) [12]: 48%
- Population Mitotic Cells (%) [12]: 35%
- Population Normal (%) [12]: 90%
- Population Pyknosed Nuclei (%) [12]: 17%
- Population Tubulin-Different-Phenotype (%) [12]: 88%
- Total Cell Count [12]: 90

SMILES: O=c1[nH]c2ccccc2n1C1CCN(Cc2ccc(-c3[nH]c4cc5ncnc5cc4nc3-c3ccccc3)cc2)CC1
- Population Apoptotic (%) [1]: 66%
- Population Fragmented Nuclei (%) [1]: 45%
- Population Healthy Nuclei (%) [1]: 43%
- Population Hoechst High Intensity Objects (%) [1]: 17%
- Population Membrane Permeable-Phenotype (%) [1]: 6%
- Population Mitochondria Different-Phenotype (%) [1]: 3%
- Population Mitotic Cells (%) [1]: 33%
- Population Normal (%) [1]: 82%
- Population Pyknosed Nuclei (%) [1]: 11%
- Population Tubulin-Different-Phenotype (%) [1]: 18%
- Total Cell Count [1]: 251
- Population Apoptotic (%) [2]: 83%
- Population Fragmented Nuclei (%) [2]: 72%
- Population Healthy Nuclei (%) [2]: 19%
- Population Hoechst High Intensity Objects (%) [2]: 31%
- Population Membrane Permeable-Phenotype (%) [2]: 15%
- Population Mitochondria Different-Phenotype (%) [2]: 0%
- Population Mitotic Cells (%) [2]: 16%
- Population Normal (%) [2]: 68%
- Population Pyknosed Nuclei (%) [2]: 8%
- Population Tubulin-Different-Phenotype (%) [2]: 23%
- Total Cell Count [2]: 99
- Population Apoptotic (%) [3]: 67%
- Population Fragmented Nuclei (%) [3]: 50%
- Population Healthy Nuclei (%) [3]: 37%
- Population Hoechst High Intensity Objects (%) [3]: 55%
- Population Membrane Permeable-Phenotype (%) [3]: 33%
- Population Mitochondria Different-Phenotype (%) [3]: 4%
- Population Mitotic Cells (%) [3]: 32%
- Population Normal (%) [3]: 44%
- Population Tubulin-Different-Phenotype (%) [3]: 87%
- Total Cell Count [3]: 524
- Population Apoptotic (%) [4]: 70%
- Population Fragmented Nuclei (%) [4]: 46%
- Population Healthy Nuclei (%) [4]: 40%
- Population Hoechst High Intensity Objects (%) [4]: 48%
- Population Membrane Permeable-Phenotype (%) [4]: 27%
- Population Mitochondria Different-Phenotype (%) [4]: 12%
- Population Mitotic Cells (%) [4]: 30%
- Population Normal (%) [4]: 51%
- Population Pyknosed Nuclei (%) [4]: 12%
- Population Tubulin-Different-Phenotype (%) [4]: 72%
- Total Cell Count [4]: 158
- Population Apoptotic (%) [5]: 45%
- Population Fragmented Nuclei (%) [5]: 43%
- Population Healthy Nuclei (%) [5]: 40%
- Population Hoechst High Intensity Objects (%) [5]: 20%
- Population Membrane Permeable-Phenotype (%) [5]: 8%
- Population Mitochondria Different-Phenotype (%) [5]: 5%
- Population Mitotic Cells (%) [5]: 54%
- Population Normal (%) [5]: 79%
- Population Pyknosed Nuclei (%) [5]: 15%
- Population Tubulin-Different-Phenotype (%) [5]: 16%
- Total Cell Count [5]: 268
- Population Apoptotic (%) [6]: 62%
- Population Fragmented Nuclei (%) [6]: 70%
- Population Healthy Nuclei (%) [6]: 17%
- Population Hoechst High Intensity Objects (%) [6]: 31%
- Population Membrane Permeable-Phenotype (%) [6]: 0%
- Population Mitochondria Different-Phenotype (%) [6]: 27%
- Population Mitotic Cells (%) [6]: 37%
- Population Normal (%) [6]: 68%
- Population Pyknosed Nuclei (%) [6]: 12%
- Population Tubulin-Different-Phenotype (%) [6]: 36%
- Total Cell Count [6]: 94
- Population Apoptotic (%) [7]: 70%
- Population Fragmented Nuclei (%) [7]: 44%
- Population Healthy Nuclei (%) [7]: 45%
- Population Hoechst High Intensity Objects (%) [7]: 62%
- Population Membrane Permeable-Phenotype (%) [7]: 20%
- Population Mitochondria Different-Phenotype (%) [7]: 14%
- Population Mitotic Cells (%) [7]: 29%
- Population Normal (%) [7]: 37%
- Population Pyknosed Nuclei (%) [7]: 10%
- Population Tubulin-Different-Phenotype (%) [7]: 65%
- Total Cell Count [7]: 437
- Population Apoptotic (%) [8]: 56%
- Population Fragmented Nuclei (%) [8]: 40%
- Population Healthy Nuclei (%) [8]: 36%
- Population Hoechst High Intensity Objects (%) [8]: 51%
- Population Membrane Permeable-Phenotype (%) [8]: 24%
- Population Mitochondria Different-Phenotype (%) [8]: 28%
- Population Mitotic Cells (%) [8]: 43%
- Population Normal (%) [8]: 48%
- Population Pyknosed Nuclei (%) [8]: 23%
- Population Tubulin-Different-Phenotype (%) [8]: 40%
- Total Cell Count [8]: 143
